Laboratory results: ChEMBL document CHEMBL1137381, “Biarylpyrazole inverse agonists at the cannabinoid CB1 receptor: importance of the C-3 carboxamide oxygen/lysine3.28(192) interaction” (J Med Chem, 2006)
pKi: −log10 of the molar value.

Experiments:
[1] = target: Cannabinoid receptor 1 (Rattus norvegicus) (UniProt P20272); assay: Antagonist activity against rat CB1 receptor expressed in superior cervical ganglion neurons assessed as block of WIN-55212-2-elicited calcium ion current inhibition at 10 uM relative to control; type: functional, tissue-based; design: scale not given: the % may be the effect or the level left
Sequence of Cannabinoid receptor 1 (Rattus norvegicus) (P20272 whole entry, the tested form may be a part): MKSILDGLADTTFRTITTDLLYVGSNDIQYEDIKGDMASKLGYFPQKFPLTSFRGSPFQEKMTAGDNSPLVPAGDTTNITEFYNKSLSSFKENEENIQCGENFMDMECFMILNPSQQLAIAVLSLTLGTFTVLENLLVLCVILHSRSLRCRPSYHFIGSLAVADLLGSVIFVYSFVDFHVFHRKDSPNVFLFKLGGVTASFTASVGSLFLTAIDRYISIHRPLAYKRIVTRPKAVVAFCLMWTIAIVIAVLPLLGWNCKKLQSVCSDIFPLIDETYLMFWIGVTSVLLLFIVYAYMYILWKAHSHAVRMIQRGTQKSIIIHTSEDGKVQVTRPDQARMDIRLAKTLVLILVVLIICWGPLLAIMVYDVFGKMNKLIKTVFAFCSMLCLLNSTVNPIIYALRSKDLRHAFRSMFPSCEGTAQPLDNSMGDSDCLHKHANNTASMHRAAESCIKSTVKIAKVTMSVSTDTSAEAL
In short: (§1)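 SCG neurons from rat, nuclear-injected with HA-tagged rat CB1 cDNA, recorded after overnight incubation by whole-cell patch clamp at room temperature. Ca²⁺ currents isolated with TEA/TTX external solution and NMDG/EGTA pipette solution. WIN55,212-2 (1 µM) coapplied with test compound. Inhibition of Ca²⁺ current expressed as % of control amplitude, taken 10 ms after the step to +5 mV.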

[2] = target: Cannabinoid receptor 1 (Rattus norvegicus) (UniProt P20272); assay: Agonist activity against rat CB1 receptor expressed in superior cervical ganglion neurons assessed as increase in calcium ion current at 10 uM relative to control; type: functional, tissue-based
In short: (§2)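 Rat SCG neurons nuclear-injected with N-terminally HA-tagged rat CB1 cDNA (100 ng/µL) plus EGFP marker plasmid, incubated overnight. Whole-cell voltage-clamp at 24-26 °C. Ca²⁺ current measured 10 ms into step to +5 mV, preceded by 50 ms prepulse to +80 mV. Test drug superfused alone, diluted from 10 mM DMSO stock. Current increase expressed as % of control amplitude; paired t-test.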

Cannabinoid receptor 1 [3] = target: T1, Cannabinoid receptor 1 (Homo sapiens, UniProt P21554); assay: biochemical; type: cell-based, HEK293
T1 sequence (P21554 whole entry): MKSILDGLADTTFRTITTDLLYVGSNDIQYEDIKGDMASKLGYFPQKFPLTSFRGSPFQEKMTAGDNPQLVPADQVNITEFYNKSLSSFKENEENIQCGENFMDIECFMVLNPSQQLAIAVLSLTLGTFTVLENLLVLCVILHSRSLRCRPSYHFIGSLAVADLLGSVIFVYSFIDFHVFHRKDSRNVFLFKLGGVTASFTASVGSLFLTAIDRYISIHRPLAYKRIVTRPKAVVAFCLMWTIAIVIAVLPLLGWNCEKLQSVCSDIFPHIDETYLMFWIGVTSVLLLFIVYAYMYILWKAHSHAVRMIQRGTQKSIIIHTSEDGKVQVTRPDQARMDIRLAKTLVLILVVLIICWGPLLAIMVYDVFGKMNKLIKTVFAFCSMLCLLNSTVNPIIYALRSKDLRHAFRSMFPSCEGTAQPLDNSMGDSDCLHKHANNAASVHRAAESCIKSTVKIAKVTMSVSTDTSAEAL

Cannabinoid receptor 1 [4] = target: T1, Cannabinoid receptor 1; assay: biochemical; type: cell-based, HEK293; remark: listed apart in the source
[5] = target: Cannabinoid receptor 1 (Rattus norvegicus) (UniProt P20272); assay: Antagonist activity against rat CB1 receptor expressed in superior cervical ganglion neurons assessed as block of WIN-55212-2-elicited calcium ion current inhibition at 1 uM relative to control; type: functional, tissue-based; design: scale not given: the % may be the effect or the level left; in short: as §1
Cannabinoid receptor 1 [6] = target: T1, Cannabinoid receptor 1; assay: biochemical; type: cell-based, HEK293; remark: listed apart in the source
[7] = target: Cannabinoid receptor 1 (Rattus norvegicus) (UniProt P20272); assay: Agonist activity against rat CB1 receptor expressed in superior cervical ganglion neurons assessed as increase in calcium ion current at 1 uM relative to control; type: functional, tissue-based; in short: as §2

| Compound | Activity [1] [%] | Activity [2] [%] | pKi (Cannabinoid receptor 1 [3]) | pKi (Cannabinoid receptor 1 [4]) | Activity [5] [%] | pKi (Cannabinoid receptor 1 [6]) | Activity [7] [%] |
| --- | --- | --- | --- | --- | --- | --- | --- |
| Cc1c(C(=O)N(C)C2CCCCC2)nn(-c2ccc(Cl)cc2Cl)c1-c1ccc(Cl)cc1 | -7 | 23.9 | 7.27 | 6.97 | -4.5 | 7.52 | 26.1 |
| Cc1c(/C=N/N2CCCCC2)nn(-c2ccc(Cl)cc2Cl)c1-c1ccc(Cl)cc1 | – | – | 7.24 | 7.72 | 2.6 | 7.77 | 11.5 |
| Cc1c(/C=C/N2CCCCC2)nn(-c2ccc(Cl)cc2Cl)c1-c1ccc(Cl)cc1 | 0.7 | 13.9 | 6.59 | 6.65 | -2.5 | 6.67 | 3.2 |
| Cc1c(C(=O)NN2CCCCC2)nn(-c2ccc(Cl)cc2Cl)c1-c1ccc(Cl)cc1 | – | – | – | – | -4.8 | – | 46.6 |
| Cc1c(/C=C/C2CCCCC2)nn(-c2ccc(Cl)cc2Cl)c1-c1ccc(Cl)cc1 | – | – | 7.07 | 7.22 | 28.1 | 7.50 | 8.6 |
| Cc1c(C(=O)NC2CCCCC2)nn(-c2ccc(Cl)cc2Cl)c1-c1ccc(Cl)cc1 | – | – | 8.30 | 8.43 | -3.8 | 8.74 | 35.2 |
| Cc1c(C(=O)c2cccc3ccccc23)c2cccc3c2n1[C@H](CN1CCOCC1)CO3 | – | – | – | – | – | – | 47.1 |
